Active and inactive are the calls of the source. The calls are words filed in the database; no cut-off is given here.
Experiments:
[1] = target: Acetylcholinesterase (Electrophorus electricus, UniProt O42275); experiment: Inhibition of electric eel AChE using […] as substrate preincubated for 15 mins by Ellman's method
[2] = target: T1, Butyrylcholinesterase (Equus caballus, UniProt Q9N1N9); experiment: Inhibition of equine serum BuChE using butyrylthiocholine chloride as substrate preincubated for 15 mins by Ellman's method
T1 sequence (Q9N1N9 whole entry): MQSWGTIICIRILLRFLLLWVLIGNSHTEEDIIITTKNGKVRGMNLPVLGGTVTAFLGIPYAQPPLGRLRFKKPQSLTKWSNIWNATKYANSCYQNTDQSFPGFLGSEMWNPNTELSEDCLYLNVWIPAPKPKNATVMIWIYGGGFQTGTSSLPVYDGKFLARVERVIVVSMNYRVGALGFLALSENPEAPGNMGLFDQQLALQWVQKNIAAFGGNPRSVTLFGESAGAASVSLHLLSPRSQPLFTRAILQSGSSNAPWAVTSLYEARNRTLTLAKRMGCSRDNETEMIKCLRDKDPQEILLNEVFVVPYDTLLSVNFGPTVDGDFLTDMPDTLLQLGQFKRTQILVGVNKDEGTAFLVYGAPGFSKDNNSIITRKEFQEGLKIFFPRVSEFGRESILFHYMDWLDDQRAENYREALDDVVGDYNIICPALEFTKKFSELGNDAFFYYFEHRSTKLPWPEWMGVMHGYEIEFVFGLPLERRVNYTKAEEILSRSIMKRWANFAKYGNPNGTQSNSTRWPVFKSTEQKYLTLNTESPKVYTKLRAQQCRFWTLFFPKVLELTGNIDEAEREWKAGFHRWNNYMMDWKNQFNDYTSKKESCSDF

[3] = Selectivity ratio of IC50 for equine serum BuChE to IC50 for electric eel AChE
Method in brief: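 Ellman assay in 0.1 M KH₂PO₄/K₂HPO₄ buffer, pH 8.0, with electric eel AChE or equine serum BuChE (2.0 units/ml solutions) and DTNB. Compounds dissolved in DMSO, diluted in buffer, and preincubated with enzyme for 15 min at 37 °C before substrate was added. A412 was read at 1 min intervals at 37 °C. Ratio calculated as IC50(BuChE)/IC50(AChE).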

[4] = target: T1, Butyrylcholinesterase; experiment: Inhibition of equine serum BuChE using […] as substrate preincubated for 15 mins by Ellman's method
[5] = Antioxidant activity assessed as trolox equivalent of […]-induced radical scavenging activity at 0.5 to 10 uM measured every 60 sec for 4 hrs by ORAC fluorescence assay relative to trolox; assay type: functional
Method in brief: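 ORAC-FL in 75 mM phosphate buffer pH 7.4. Sample and fluorescein (300 nM final) preincubated 10 min at 37 °C, then AAPH added (12 mM final). Fluorescence read every 60 s for 4 h (ex 485, em 535 nm). Trolox standard 1–10 µM final; samples 0.5–10 µM. Blank without antioxidant run each assay, curves normalized to it. Fourfold mixtures, at least four independent runs. Expressed as µM Trolox equivalent per µM compound.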

[6] = Inhibition of self-mediated amyloid beta (1 to 42) aggregation at 20 uM after 48 hrs by thioflavin T fluorescence assay
Method in brief: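 HFIP-pretreated Abeta1-42 resolubilized in 50 mM phosphate buffer pH 7.4, then incubated at 37 °C for 48 h (final peptide 50 µM) with or without compound at 20 µM. Samples diluted into 50 mM glycine-NaOH pH 8.0 containing thioflavin T. Fluorescence scanned 300 s (ex 450, em 485 nm). Plateau values averaged after subtracting thioflavin T background.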

[7] = target: Acetylcholinesterase (Electrophorus electricus) (UniProt O42275); experiment: Mixed type inhibition of electric eel AChE using acetylcholine chloride as substrate by Lineweaver-Burk reciprocal plot analysis
Acetylcholinesterase (Electrophorus electricus), sequence (O42275 24-633 limits assumed): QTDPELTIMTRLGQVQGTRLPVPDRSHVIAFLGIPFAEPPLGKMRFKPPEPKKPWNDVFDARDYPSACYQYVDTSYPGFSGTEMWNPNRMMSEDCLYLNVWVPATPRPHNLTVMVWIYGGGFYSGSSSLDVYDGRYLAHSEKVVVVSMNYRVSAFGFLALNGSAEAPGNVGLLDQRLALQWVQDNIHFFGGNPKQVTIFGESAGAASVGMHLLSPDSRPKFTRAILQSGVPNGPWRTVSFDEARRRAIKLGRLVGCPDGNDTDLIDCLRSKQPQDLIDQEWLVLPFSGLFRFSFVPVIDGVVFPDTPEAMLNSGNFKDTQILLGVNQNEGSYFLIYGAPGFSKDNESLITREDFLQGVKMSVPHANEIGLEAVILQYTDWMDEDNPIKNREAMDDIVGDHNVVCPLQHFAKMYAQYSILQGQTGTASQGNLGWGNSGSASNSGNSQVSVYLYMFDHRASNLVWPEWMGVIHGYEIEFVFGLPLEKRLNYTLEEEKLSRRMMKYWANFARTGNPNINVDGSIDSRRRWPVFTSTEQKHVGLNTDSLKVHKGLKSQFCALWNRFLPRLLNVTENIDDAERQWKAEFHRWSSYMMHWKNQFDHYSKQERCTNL
Method in brief: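 Enzyme in 0.1 M potassium phosphate pH 8.0 with DTNB. Compound preincubated with enzyme at 37 °C for 15 min, then acetylcholine substrate added. Absorbance read at 412 nm. Reciprocal plots of 1/V versus 1/[S]. Slopes replotted against inhibitor concentration by weighted analysis. Ki taken as the replot intercept divided by the replot slope.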

Acetylcholinesterase, sequence (O42275 whole entry): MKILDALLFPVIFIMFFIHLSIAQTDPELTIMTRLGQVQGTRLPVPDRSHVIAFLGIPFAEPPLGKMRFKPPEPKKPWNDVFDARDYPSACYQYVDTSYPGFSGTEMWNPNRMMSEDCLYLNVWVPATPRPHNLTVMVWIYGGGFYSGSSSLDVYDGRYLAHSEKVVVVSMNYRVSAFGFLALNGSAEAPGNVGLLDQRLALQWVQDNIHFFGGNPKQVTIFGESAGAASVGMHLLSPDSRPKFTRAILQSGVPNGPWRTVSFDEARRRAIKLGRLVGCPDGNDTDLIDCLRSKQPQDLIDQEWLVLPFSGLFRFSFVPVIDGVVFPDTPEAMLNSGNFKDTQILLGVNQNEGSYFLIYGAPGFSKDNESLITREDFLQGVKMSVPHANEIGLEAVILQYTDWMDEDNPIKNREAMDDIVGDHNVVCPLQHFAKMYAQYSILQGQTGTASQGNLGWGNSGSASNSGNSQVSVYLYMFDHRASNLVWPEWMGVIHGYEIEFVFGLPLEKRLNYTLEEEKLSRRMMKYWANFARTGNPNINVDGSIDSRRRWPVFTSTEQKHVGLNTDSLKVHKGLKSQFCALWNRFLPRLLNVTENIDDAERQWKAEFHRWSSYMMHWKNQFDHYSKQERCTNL

Compound	IC50 [1] [nM]	IC50 [2] [nM]	Ratio IC50 [3]	IC50 [4] [nM]	Ratio [5]	inhibition [6] [%]	inhibition [7]
COc1ccc2cc3[n+](cc2c1OCCCCOc1ccc(O)cc1)CCc1cc2c(cc1-3)OCO2	304	1040	3.42	950	6.45	86.6	
COc1ccc2cc3[n+](cc2c1OC)CCc1cc2c(cc1-3)OCO2						36.3	
COc1ccc2cc3[n+](cc2c1OCCC(=O)NCCc1c[nH]c2ccccc12)CCc1cc2c(cc1-3)OCO2	1110	1640		1460	3.78	82.8	
COc1ccc2cc3[n+](cc2c1OCCCOc1ccc(O)cc1)CCc1cc2c(cc1-3)OCO2	460	2060	4.48	1660	9.54	92	
COc1cc(/C=C/C(=O)O)ccc1O [FERULATE]	> 100000				3.13	6.1	
COc1ccc2cc3[n+](cc2c1OCCCCOc1ccccc1O)CCc1cc2c(cc1-3)OCO2	123	2090	17	1740	3.54	84.5	Active
COc1cc(/C=C/C(=O)OCCCOc2c(OC)ccc3cc4[n+](cc23)CCc2cc3c(cc2-4)OCO3)ccc1O	3210	2400	0.75	2250	3.43	75.8	
COc1ccc2cc3[n+](cc2c1OCCCOc1cccc(O)c1)CCc1cc2c(cc1-3)OCO2	628	1130	1.8	898	5.31	85.9	
COc1ccc2[nH]cc(CCNC(=O)CCOc3c(OC)ccc4cc5[n+](cc34)CCc3cc4c(cc3-5)OCO4)c2c1	1440	2720	1.88	2490	3.61	79.5	
COc1ccc2[nH]cc(CCNC(C)=O)c2c1					2.3		
COc1ccc2cc3[n+](cc2c1OCCC(=O)NCCc1c[nH]c2ccc(C)cc12)CCc1cc2c(cc1-3)OCO2	1420	1960	1.39	1790	3.11	75.8	
COc1ccc2cc3[n+](cc2c1OCCCCOc1ccccc1)CCc1cc2c(cc1-3)OCO2						57.4	
COc1ccc2cc3[n+](cc2c1OCCCOc1ccccc1O)CCc1cc2c(cc1-3)OCO2	490	1740	3.55	1300	3.41	83.5	
COc1ccc2cc3[n+](cc2c1OCCCCOc1cccc(O)c1)CCc1cc2c(cc1-3)OCO2	547	2400	4.39	1920	5.3	72.8	

From ChEMBL document CHEMBL1926506, “Benzenediol-berberine hybrids: multifunctional agents for Alzheimer's disease” (Bioorg Med Chem, 2011)
